Here are results for 4 compounds from ChEMBL document CHEMBL1145051, “Synthesis and biological evaluation of 3-alkoxy analogues of flavone-8-acetic acid” (J Med Chem, 2003).

Molecules are shown by their SMILES.

In one test the test system is C13. The test is described as follows: Direct cytotoxicity against the selected tumor cell line c13* was determined especially on ovarian adenocarcinoma derived cells. It is filed as functional, cell-based. The note with it: Homo sapiens.
As a reminder, the IC50 is the point on the concentration scale where inhibition reaches its midpoint. In turn, `COc1c(-c2ccc(Cl)cc2)oc2c(CC(=O)O)cccc2c1=O` returned an IC50 of 350 µM.

Turning to `O=C(O)Cc1cccc2c(=O)cc(-c3ccccc3)oc12` [MITOFLAXONE], the half-inhibitory concentration (IC50) amounted to 233 µM.

The subject of another test is LoVo. Kind of test: In vitro cytotoxicity against the selected tumor cell line LoVoS arising from human colon adenocarcinoma was determined; not detected. The class given is functional, cell-based.
Conditions: not given
On to `COc1c(-c2cccc(C(F)(F)F)c2)oc2c(CC(=O)O)cccc2c1=O`, for which the IC50 result is recorded as “not detected”.

Regarding `COc1c(-c2ccc(F)cc2)oc2c(CC(=O)O)cccc2c1=O`, the 50% inhibitory concentration (IC50) entry is recorded as “not detected”.

On to `COc1c(-c2ccc(Cl)cc2)oc2c(CC(=O)O)cccc2c1=O`, for which the half-maximal inhibitory concentration (IC50) result is on record as “not detected”.

Test system in a further test: not listed separately
Kind of test: Potency ratio was determined against C13 cell line versus FAA (Flavone acetic acid). The class given is functional.
Conditions: not given
The essentials:
(§1)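 Ratio IC50(FAA)/IC50(analogue) from direct 24 h MTT cytotoxicity on the named line (LoVo S, LoVo R, 2008 or C13*), concentrations up to 500 μM. IC50 values and 95% confidence limits by Litchfield–Wilcoxon method; three experiments in triplicate.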
For `O=C(O)Cc1cccc2c(=O)cc(-c3ccccc3)oc12` [MITOFLAXONE], the Potency ratio was 1.

Test system in another test: not listed separately
The test is described as follows: Potency ratio was determined against murine macrophages versus FAA (Flavone acetic acid). It is filed as functional.
Conditions: not given
Put shortly: (§2)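 Ratio of reference IC50 (FAA or DMXAA) to analogue IC50 in the effector-cell coculture assay: mouse peritoneal macrophages or adherent human PBMC pretreated 24 h with drug, then C13* target cells added for 24 h, lysis by MTT. IC50 and ratios by Litchfield–Wilcoxon; three experiments in triplicate.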
As to `COc1c(-c2ccc(Cl)cc2)oc2c(CC(=O)O)cccc2c1=O`, the Potency ratio came to 0.9.

In the case of `O=C(O)Cc1cccc2c(=O)cc(-c3ccccc3)oc12` [MITOFLAXONE], the Potency ratio was found to be 1.

For the next test, the system named is LoVo. Kind of test: In vitro cytotoxicity against the selected tumor cell line LoVoR arising from human colon adenocarcinoma was determined; not detected. It is filed as functional, cell-based.
Conditions: not given
Turning to `COc1c(-c2ccc(F)cc2)oc2c(CC(=O)O)cccc2c1=O`, the IC50 entry was “not detected”.

Turning to `COc1c(-c2ccc(Cl)cc2)oc2c(CC(=O)O)cccc2c1=O`, the IC50 result is on record as “not detected”.

The species entered for a further test is Mus musculus. The test is described as follows: Indirect antitumor effect was measured as cytotoxicity against murine macrophages; not detected. The class given is functional.
Conditions: not given
Put shortly:
(§3)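 Resident mouse peritoneal macrophages (heparinised PBS lavage, 2 h adherence) plated at 1 × 10^4 cells/well with a range of drug concentrations, triplicate wells, 24 h. Medium removed, C13* cells (2 × 10^3/well) added, cocultured 24 h. Lysis by MTT; specific cytotoxicity = [OD(macrophages+C13*) − OD(macrophages)]/OD(C13*). Three experiments; IC50 by Litchfield–Wilcoxon.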
On to `COc1c(-c2cccc(C(F)(F)F)c2)oc2c(CC(=O)O)cccc2c1=O`, for which the half-maximal inhibitory concentration (IC50) entry is listed as “not detected”.

In the case of `COc1c(-c2ccc(F)cc2)oc2c(CC(=O)O)cccc2c1=O`, the half-inhibitory concentration (IC50) result is reported as “not detected”.

Test system in another test: not listed separately
The test is described as follows: Indirect antitumor effect was measured as cytotoxicity against human monocytes; not detected. It is filed as functional.
Conditions: not given
The essentials: (§4)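 Adherent human PBMC (Ficoll isolation, 2 h adherence, washed) pretreated 24 h with 25, 50, 100 μM in RPMI 1640/5% FCS, triplicate wells. Medium removed, C13* cells (2 × 10^3/well) cocultured 24 h, read by MTT. Three experiments; IC50 by Litchfield–Wilcoxon.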
Regarding `O=C(O)Cc1cccc2c(=O)cc(-c3ccccc3)oc12` [MITOFLAXONE], the IC50 entry is listed as “not detected”.

The test system of another test is 2008. Kind of test: Direct cytotoxicity against the selected tumor cell line 2008 was determined especially on ovarian adenocarcinoma derived cells. It is filed as functional, cell-based. As to conditions: Homo sapiens.
The compound `O=C(O)Cc1cccc2c(=O)cc(-c3ccccc3)oc12` [MITOFLAXONE] yielded an IC50 of 421 µM.

Test system in another test: not listed separately
Kind of test: Potency ratio was determined against human monocytes versus DMXAA (Dimethylxanthenone-4-acetic acid). It is filed as functional.
Conditions: not given
Put shortly:
as §2
On to `COc1c(-c2ccc(Cl)cc2)oc2c(CC(=O)O)cccc2c1=O`, for which the Potency ratio was 1.3.

Test system in another test: not listed separately
The test is described as follows: Potency ratio was determined against LoVoS versus FAA (Flavone acetic acid). It is filed as functional.
Conditions: not given
Put shortly: as §1
In the case of `O=C(O)Cc1cccc2c(=O)cc(-c3ccccc3)oc12` [MITOFLAXONE], the Potency ratio stood at 1.

Test system in a further test: not listed separately
Kind of test: Potency ratio was determined against C13 cell line versus FAA (Flavone acetic acid); less potent. The class given is functional.
Conditions: not given
Put shortly:
as §1
With `COc1c(-c2ccc(Cl)cc2)oc2c(CC(=O)O)cccc2c1=O`, the Potency ratio was determined as 0.7.

The species entered for another test is Mus musculus. Kind of test: Indirect antitumor effect was measured as cytotoxicity with murine macrophages pretreated with compounds. The class given is functional.
Conditions: not given
The essentials: as §3
For the compound `COc1c(-c2ccc(Cl)cc2)oc2c(CC(=O)O)cccc2c1=O`, the half-maximal inhibitory concentration (IC50) is 293 µM.

Consider `O=C(O)Cc1cccc2c(=O)cc(-c3ccccc3)oc12` [MITOFLAXONE], for which the IC50 was 285 µM.

Test system in the next test: not listed separately
The test is described as follows: Potency ratio was determined against 2008 cell line versus FAA (Flavone acetic acid). The class given is functional.
Conditions: not given
Put shortly:
as §1
As to `O=C(O)Cc1cccc2c(=O)cc(-c3ccccc3)oc12` [MITOFLAXONE], the Potency ratio was 1.

Test system in a further test: not listed separately
Kind of test: Indirect antitumor effect was measured as cytotoxicity with human monocytes pretreated with compounds. It is filed as functional.
Conditions: not given
The essentials: as §4
On to `COc1c(-c2cccc(C(F)(F)F)c2)oc2c(CC(=O)O)cccc2c1=O`, for which the IC50 stood at 18.3 µM.

Turning to `COc1c(-c2ccc(F)cc2)oc2c(CC(=O)O)cccc2c1=O`, the half-maximal inhibitory concentration (IC50) is 436 µM.

For the compound `COc1c(-c2ccc(Cl)cc2)oc2c(CC(=O)O)cccc2c1=O`, the IC50 was determined as 105 µM.

Test system in another test: not listed separately
Kind of test: cPotency ratio was determined against macrophages; more potent. The class given is functional.
Conditions: not given
The essentials: as §2
Take `COc1c(-c2ccc(Cl)cc2)oc2c(CC(=O)O)cccc2c1=O`: the Potency ratio turned out to be 2.8.

The test system of the next test is C13. Kind of test: Direct cytotoxicity against the selected tumor cell line c13* was determined especially on ovarian adenocarcinoma derived cells; not detected. It is filed as functional, cell-based, Homo sapiens.
Conditions: not given
As to `COc1c(-c2cccc(C(F)(F)F)c2)oc2c(CC(=O)O)cccc2c1=O`, the IC50 result is “not detected”.

As for `COc1c(-c2ccc(F)cc2)oc2c(CC(=O)O)cccc2c1=O`, the half-maximal inhibitory concentration (IC50) entry was “not detected”.

For the next test, the system named is 2008. The test is described as follows: Direct cytotoxicity against the selected tumor cell line 2008 was determined especially on ovarian adenocarcinoma derived cells; not detected. The class given is functional, cell-based, Homo sapiens.
Conditions: not given
For the compound `COc1c(-c2cccc(C(F)(F)F)c2)oc2c(CC(=O)O)cccc2c1=O`, the IC50 entry is recorded as “not detected”.

As for `COc1c(-c2ccc(F)cc2)oc2c(CC(=O)O)cccc2c1=O`, the half-inhibitory concentration (IC50) result was “not detected”.

With `COc1c(-c2ccc(Cl)cc2)oc2c(CC(=O)O)cccc2c1=O`, the IC50 entry is on record as “not detected”.

A further test concerns LoVo. The test is described as follows: In vitro cytotoxicity against the selected tumor cell line LoVoS arising from human colon adenocarcinoma was determined. The class given is functional, cell-based.
Conditions: not given
For `O=C(O)Cc1cccc2c(=O)cc(-c3ccccc3)oc12` [MITOFLAXONE], the 50% inhibitory concentration (IC50) was 564 µM.

Test system in a further test: not listed separately
The test is described as follows: Potency ratio was determined against LoVoR versus FAA (Flavone acetic acid). The class given is functional.
Conditions: not given
Put shortly: as §1
Take `COc1c(-c2cccc(C(F)(F)F)c2)oc2c(CC(=O)O)cccc2c1=O`: the Potency ratio is 0.7.

Regarding `O=C(O)Cc1cccc2c(=O)cc(-c3ccccc3)oc12` [MITOFLAXONE], the Potency ratio amounted to 0.6.

The test system of another test is LoVo. The test is described as follows: In vitro cytotoxicity against the selected tumor cell line LoVoR arising from human colon adenocarcinoma was determined. The class given is functional, cell-based.
Conditions: not given
In turn, `COc1c(-c2cccc(C(F)(F)F)c2)oc2c(CC(=O)O)cccc2c1=O` gave a half-inhibitory concentration (IC50) of 532 µM.

In turn, `O=C(O)Cc1cccc2c(=O)cc(-c3ccccc3)oc12` [MITOFLAXONE] gave an IC50 of 378 µM.

Test system in another test: not listed separately
Kind of test: Potency ratio was determined against human monocytes versus DMXAA (Dimethylxanthenone-4-acetic acid); more potent. The class given is functional.
Conditions: not given
Put shortly: as §2
On to `COc1c(-c2cccc(C(F)(F)F)c2)oc2c(CC(=O)O)cccc2c1=O`, for which the Potency ratio is 7.3.

Test system in another test: not listed separately
The test is described as follows: Potency ratio was determined against human monocytes versus DMXAA (Dimethylxanthenone-4-acetic acid); less potent. The class given is functional.
Conditions: not given
Put shortly:
as §2
As to `COc1c(-c2ccc(F)cc2)oc2c(CC(=O)O)cccc2c1=O`, the Potency ratio turned out to be 0.3.
